We go through two compounds from ChEMBL document CHEMBL3414503, “Distinct novel quinazolinone exhibits selective inhibition in MGC-803 cancer cells by dictating mutant p53 function” (Eur J Med Chem, 2015).

Data set [1] relates to MGC-803. Kind of data set: Cell cycle arrest in human MGC803 cells assessed as accumulation at S phase at 10 uM after 48 hrs by propidium iodide staining-based FACS analysis relative to control. It counts as functional.
The test system of data set [2] is Cellular tumor antigen p53 (Homo sapiens), P04637 [UNDEFINED MUTATION]. Kind of data set: Inhibition of P53 mutant in human MGC803 cells assessed as change in BAX expression at 1 to 10 uM after 24 hrs by Western blot analysis. Particulars: MGC-803. Type of data set: cell-based.
Sequence of Cellular tumor antigen p53 (Homo sapiens), P04637 [UNDEFINED MUTATION] (P04637 whole entry, looked up, stated change not applied): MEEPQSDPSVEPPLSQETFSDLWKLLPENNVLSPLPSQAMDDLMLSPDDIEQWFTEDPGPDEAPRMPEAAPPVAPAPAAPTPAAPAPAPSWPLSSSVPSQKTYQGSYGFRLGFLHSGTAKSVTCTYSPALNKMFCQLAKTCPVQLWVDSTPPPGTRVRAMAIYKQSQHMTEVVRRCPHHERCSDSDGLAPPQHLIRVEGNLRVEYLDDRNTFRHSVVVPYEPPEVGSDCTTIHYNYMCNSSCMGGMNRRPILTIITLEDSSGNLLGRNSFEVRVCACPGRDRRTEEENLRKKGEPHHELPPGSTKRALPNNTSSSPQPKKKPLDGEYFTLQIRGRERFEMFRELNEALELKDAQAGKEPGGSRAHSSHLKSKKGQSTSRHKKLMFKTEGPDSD
For data set [3], the system named is HepG2. Kind of data set: Cytotoxicity against human HepG2 cells assessed as cell viability after 48 hrs by MTT assay. It counts as functional, cell-based. Particulars: HepG2, 48 h. The essentials:
(§1)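 Cells were trypsinized, seeded in 96-well plates at 2 × 10³ cells/well and grown for 24 h. Medium was then replaced with compound solutions (in DMSO, range from 0.1) for 48 h, and viability was read by MTT. Cancer lines were grown in RPMI 1640 + 10% FCS. IC50 from 3 independent experiments, each in triplicate.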

In data set [4] the test system is MGC-803. Kind of data set: Induction of apoptosis in human MGC803 cells assessed as chromatin condensation at 1 to 10 uM after 48 hrs by Hoechst 33258 staining-based fluorescence confocal microscopic analysis. It counts as functional, cell-based. The essentials:
(§2)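 MGC-803 cells grown on glass slides and treated 48 h. They were then washed in PBS, fixed in 4% paraformaldehyde and permeabilized with 1% Triton X-100. After four washes, Hoechst 33258 ([…] final) was added in the last wash to stain nuclei.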

Data set [5] relates to MGC-803. Kind of data set: Cytotoxicity against human MGC803 cells assessed as cell viability after 48 hrs by MTT assay. It counts as functional, cell-based. Particulars: MGC-803, 48 h. The essentials:
as §1
On the technique in general: Tetrazolium assays rely on reduction of a dye to a coloured formazan, in cell work by metabolically active cells.

Data set [6] concerns Cellular tumor antigen p53 (Homo sapiens), P04637 [UNDEFINED MUTATION]. Kind of data set: Inhibition of P53 mutant in human MGC803 cells assessed as decrease in p21 expression at 1 to 10 uM after 24 hrs by Western blot analysis. It counts as cell-based. Particulars: MGC-803. The essentials: (§3)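 MGC-803 cells, 3 × 10⁵ per well of a 6-well plate, exposed to compound for 24 h. Cells were washed in ice-cold PBS and lysed in sample buffer, then run on SDS-PAGE and transferred to nitrocellulose. Blots were probed with primary antibodies and […] anti-rabbit IgG and developed by ECL.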
A general note: In western blotting, separated proteins are transferred to a membrane and probed.

Data set [7] has as its system MGC-803. Kind of data set: Cell cycle arrest in human MGC803 cells assessed as accumulation at sub G1 phase at 1 uM after 48 hrs by propidium iodide staining-based FACS analysis relative to control. Type of data set: functional. (In flow cytometry, cells or beads pass a laser one at a time.)
Data set [8] relates to Cellular tumor antigen p53 (Homo sapiens), P04637 [UNDEFINED MUTATION]. Kind of data set: Inhibition of P53 mutant in human MGC803 cells assessed as upregulation of cdk2 activity at 1 to 10 uM after 24 hrs by Western blot analysis. Particulars: MGC-803.
Data set [9] deals with MGC-803. Kind of data set: Cell cycle arrest in human MGC803 cells assessed as accumulation at S phase at 1 uM after 48 hrs by propidium iodide staining-based FACS analysis relative to control. Type of data set: functional.
Data set [10] relates to Cellular tumor antigen p53 (Homo sapiens), P04637 [UNDEFINED MUTATION]. Kind of data set: Inhibition of P53 mutant in human MGC803 cells assessed as upregulation of Bim expression at 1 to 10 uM after 24 hrs by Western blot analysis. It counts as cell-based. Particulars: MGC-803.
Data set [11] concerns MGC-803. Kind of data set: Induction of apoptosis in human MGC803 cells assessed as caspase-3 activation at 5 uM after 24 hrs by FITC-DEVD-FMK probe-based flow cytometric analysis (reference value: 1.8%). It counts as functional. The essentials:
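Treated and control MGC-803 cells (5 µM, 24 h) harvested at 1 × 10⁶ cells/mL in RPMI 1640 + 10% FCS. Incubated with FITC-DEVD-FMK for 1 h at 37 °C, 5% CO₂, then analysed by flow cytometry with 488 nm excitation. Given as percent change versus untreated control.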

In data set [12] the test system is MGC-803. Kind of data set: Induction of apoptosis in human MGC803 cells assessed as chromatin fragmentation at 1 to 10 uM after 48 hrs by Hoechst 33258 staining-based fluorescence confocal microscopic analysis. It counts as functional, cell-based. The essentials: as §2
Data set [13] relates to MGC-803. Kind of data set: Cytotoxicity against human MGC803 cells assessed as cell size at 1 uM after 48 hrs by FACS analysis relative to control. It counts as functional. The essentials:
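Cells treated 48 h with DMSO or compound at […] as printed. Forward scatter (mean FSC-H) measured by FACS and given relative to control cells.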

In data set [14] the test system is Cellular tumor antigen p53 (Homo sapiens), P04637 [UNDEFINED MUTATION]. Kind of data set: Inhibition of P53 mutant in human MGC803 cells assessed as downregulation of Bcl-2 expression at 1 to 10 uM after 24 hrs by Western blot analysis. It counts as cell-based. Particulars: MGC-803.
The test system of data set [15] is NCI-H460. Kind of data set: Cytotoxicity against human NCI-H460 cells assessed as cell viability after 48 hrs by MTT assay. Particulars: NCI-H460, 48 h. Type of data set: functional, cell-based. The essentials: as §1
In data set [16] the test system is Cellular tumor antigen p53 (Homo sapiens), P04637 [UNDEFINED MUTATION]. Kind of data set: Inhibition of P53 mutant acetylation at k373 in human MGC803 cells at 1 to 10 uM after 24 hrs by Western blot analysis. It counts as cell-based. Particulars: MGC-803. The essentials: as §3
For data set [17] the test system is unchanged. Kind of data set: Inhibition of P53 mutant phosphorylation at s392 in human MGC803 cells at 1 to 10 uM after 24 hrs by Western blot analysis. Type of data set: cell-based. Particulars: MGC-803. The essentials:
as §3

For data set [18] the test system is unchanged. Kind of data set: Inhibition of P53 mutant in human MGC803 cells assessed as AIF release from mitochondria and translocation to nucleus at 1 to 10 uM after 48 hrs by immunostaining assay. It counts as cell-based. Particulars: MGC-803. The essentials:
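MGC-803 cells on slides, 48 h after treatment, were washed in PBS and fixed in 4% paraformaldehyde. They were immunostained for AIF with primary antibody and a Cy3-conjugated secondary.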

Data set [19] concerns A-375. Kind of data set: Cytotoxicity against human A375 cells assessed as cell viability after 48 hrs by MTT assay. It counts as functional, cell-based. Particulars: A-375, 48 h. The essentials: as §1
Data set [20] concerns MGC-803. Kind of data set: Cell cycle arrest in human MGC803 cells assessed as accumulation at G0/G1 phase at 1 uM after 48 hrs by propidium iodide staining-based FACS analysis relative to control. It counts as functional.
Data set [21] can be described thus: Cytotoxicity against human WI38 cells expressing wild type p53 assessed as cell viability at 1 to 10 uM after 48 hrs by MTT assay. It counts as cell-based. Particulars: wi-38, 48 h. The essentials: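 WI-38 normal lung fibroblasts, grown in DMEM + 10% FCS, seeded at 2 × 10³ cells/well in 96-well plates for 24 h. Then exposed to compound (in DMSO) for 48 h, with viability by MTT.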

In data set [22] the test system is MGC-803. Kind of data set: Cell cycle arrest in human MGC803 cells assessed as accumulation at sub G1 phase at 10 uM after 48 hrs by propidium iodide staining-based FACS analysis relative to control. It counts as functional.
The subject of data set [23] is MGC-803. Kind of data set: Cell cycle arrest in human MGC803 cells assessed as accumulation at G0/G1 phase at 10 uM after 48 hrs by propidium iodide staining-based FACS analysis relative to control. Type of data set: functional.
The subject of data set [24] is MGC-803. Kind of data set: Cell cycle arrest in human MGC803 cells assessed as accumulation at G2/M phase at 10 uM after 48 hrs by propidium iodide staining-based FACS analysis relative to control. Type of data set: functional.
Data set [25] has as its system MGC-803. Kind of data set: Cell cycle arrest in human MGC803 cells assessed as accumulation at G2/M phase at 1 uM after 48 hrs by propidium iodide staining-based FACS analysis relative to control. Type of data set: functional.
Data set [26] deals with MGC-803. Kind of data set: Cytotoxicity against human MGC803 cells assessed as cell viability at 1 to 10 uM after 48 hrs by MTT assay. Type of data set: functional, cell-based.

Active and inactive are the calls of the source. The calls are words filed in the database; no cut-off is given here.

A word on the IC50: it is the concentration that gives 50% inhibition. As to `COc1cc2nc(/C=C/c3ccc(Cl)cc3)n(CCCN(C)C)c(=O)c2cc1OC`, the Activity in [1] is listed as 29.93%; in data set [7] it was 4.89%; in data set [9] it was 29.22%; in data set [11], 3.5%; in data set [13], 59.4%; in data set [20] it was 51.79%. Further, the Activity entry is given as “Non-toxic” in [21]; 30.4% in data set [22]; 19.42% in data set [23]; 20.25% in [24]; 14.1% in data set [25]. Further, in data set [2], the inhibition entry is “inactive”. Further, the half-maximal inhibitory concentration (IC50) in data set [3] was 6.96 µM; in data set [5], 3.18 µM; in [15], 7.15 µM; in data set [19] it was more than 20 µM. Moreover, the result in data set [4] and in [12] was Active. In addition, the inhibition entry in [6], in data set [8], in [10], in data set [14], in data set [16] and in data set [17] was “Active” in each case. Further, the inhibition entry in [18] is “Active”.

`COc1cc2nc(/C=C/c3ccc(F)cc3)n(CCCN(C)C)c(=O)c2cc1OC`: the half-inhibitory concentration (IC50) in data set [3], in data set [5] and in data set [15] was more than 20 µM throughout. Besides, in [26], the outcome was inactive. Further, the inhibition result in data set [16] and in data set [17] was “inactive” in each case.
